Measured values reported in ChEMBL document CHEMBL1157361, “Steady-state disposition of the nonpeptidic protease inhibitor tipranavir when coadministered with ritonavir” (Antimicrob Agents Chemother, 2007).
Each block holds one compound with its values, some of them ahead of it.

Tests used:
[1] = Biodistribution in healthy human excreta assessed as Tipranavir hydroxyl metabolite H-1 level at 500 mg, po twice daily coadministered with ritonavir 200 mg, po twice daily for 21 days with additional single dose of 551 mg, po on day 7; format: ADME, organism-based; conditions: in vivo, 504 h
How it was run: (§1)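 Healthy male nonsmoking volunteers (9 completed) on TPV 500 mg + RTV 200 mg orally twice daily. On day 7, after a light snack 60 min earlier, they took 500 mg [14C]TPV (90 µCi) + 200 mg RTV and fasted 4 h; unlabelled dosing then resumed to day 20. Samples were stored at about –20°C until analysis.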

[2] = tested on: Homo sapiens; test: Cmax ( 0 to 12 hrs) in healthy human plasma at 500 mg, po twice daily coadministered with ritonavir 200 mg, po twice daily for 21 days with additional single dose of 551 mg, po on day 7; format: ADME, organism-based; design: dose 500 mg, route oral; conditions: in vivo; how it was run: as §1
[3] = Biodistribution in healthy human feces assessed as Tipranavir hydroxyl metabolite H-1 level at 500 mg, po twice daily coadministered with ritonavir 200 mg, po twice daily for 21 days with additional single dose of 551 mg, po on day 7; format: ADME, organism-based; conditions: in vivo, 504 h; how it was run: as §1
[4] = tested on: Homo sapiens; test: Tlast ( 0 to infinity) in healthy human blood at 500 mg, po twice daily coadministered with ritonavir 200 mg, po twice daily for 21 days with additional single dose of 551 mg, po on day 7; format: ADME, organism-based; conditions: in vivo, 504 h; how it was run: as §1
[5] = tested on: Homo sapiens; test: Volume of distribution ( 0 to infinity) in healthy human plasma at 500 mg, po twice daily coadministered with ritonavir 200 mg, po twice daily for 21 days with additional single dose of 551 mg, po on day 7; format: ADME, organism-based; conditions: in vivo, 504 h; how it was run: as §1
[6] = Biodistribution in healthy human excreta assessed as Tipranavir oxidation metabolite H-2 level at 500 mg, po twice daily coadministered with ritonavir 200 mg, po twice daily for 21 days with additional single dose of 551 mg, po on day 7; format: ADME, organism-based; conditions: in vivo, 504 h; how it was run: as §1
[7] = Biodistribution in healthy human assessed as radioactive drug dose recovery in feces at 500 mg, po twice daily coadministered with ritonavir 200 mg, po twice daily for 21 days with additional single dose of 551 mg, po on day 7; format: ADME, organism-based; conditions: in vivo, 504 h; how it was run: as §1
[8] = tested on: Homo sapiens; test: Volume of distribution ( 0 to infinity) in healthy human blood at 500 mg, po twice daily coadministered with ritonavir 200 mg, po twice daily for 21 days with additional single dose of 551 mg, po on day 7; format: ADME, organism-based; conditions: in vivo, 504 h; how it was run: as §1
[9] = tested on: Homo sapiens; test: Volume of distribution ( 0 to 12 hrs) in healthy human blood at 500 mg, po twice daily coadministered with ritonavir 200 mg, po twice daily for 21 days with additional single dose of 551 mg, po on day 7; format: ADME, organism-based; conditions: in vivo; how it was run: as §1
[10] = Biodistribution in healthy human excreta at 500 mg, po twice daily coadministered with ritonavir 200 mg, po twice daily for 21 days with additional single dose of 551 mg, po on day 7; format: ADME, organism-based; conditions: in vivo, 504 h; how it was run: as §1
[11] = tested on: Homo sapiens; test: Tlast ( 0 to infinity) in healthy human plasma at 500 mg, po twice daily coadministered with ritonavir 200 mg, po twice daily for 21 days with additional single dose of 551 mg, po on day 7; format: ADME, organism-based; conditions: in vivo, 504 h; how it was run: as §1
[12] = Biodistribution in healthy human sexcreta assessed as Tipranavir glucuronidation conjugate H-3 level at 500 mg, po twice daily coadministered with ritonavir 200 mg, po twice daily for 21 days with additional single dose of 551 mg, po on day 7; format: ADME, organism-based, Excreta; conditions: in vivo, 504 h; how it was run: as §1
[13] = Biodistribution in healthy human feces assessed as Tipranavir oxidation metabolite H-2 level at 500 mg, po twice daily coadministered with ritonavir 200 mg, po twice daily for 21 days with additional single dose of 551 mg, po on day 7; format: ADME, organism-based; conditions: in vivo, 504 h; how it was run: as §1
[14] = tested on: Homo sapiens; test: Volume of distribution ( 0 to 12 hrs) in healthy human plasma at 500 mg, po twice daily coadministered with ritonavir 200 mg, po twice daily for 21 days with additional single dose of 551 mg, po on day 7; format: ADME, organism-based; conditions: in vivo; how it was run: as §1
[15] = tested on: Homo sapiens; test: Biodistribution in healthy human assessed as radioactive drug dose recovery at 500 mg, po twice daily coadministered with ritonavir 200 mg, po twice daily for 21 days with additional single dose of 551 mg, po on day 7; format: ADME, organism-based; conditions: in vivo, 504 h; how it was run: as §1
[16] = tested on: Plasma; test: Biodistribution in healthy human plasma assessed as Tipranavir hydroxyl metabolite H-1 level at 500 mg, po twice daily coadministered with ritonavir 200 mg, po twice daily for 21 days with additional single dose of 551 mg, po on day 7 measured 3 hrs postdose; format: ADME, organism-based; conditions: in vivo; how it was run: as §1
[17] = Biodistribution in healthy human urine at 500 mg, po twice daily coadministered with ritonavir 200 mg, po twice daily for 21 days with additional single dose of 551 mg, po on day 7; format: ADME, organism-based; conditions: in vivo, 504 h; how it was run: as §1
[18] = Biodistribution in healthy human urine assessed as Tipranavir glucuronidation conjugate H-3 level at 500 mg, po twice daily coadministered with ritonavir 200 mg, po twice daily for 21 days with additional single dose of 551 mg, po on day 7; format: ADME, organism-based; conditions: in vivo, 504 h; how it was run: as §1
[19] = Biodistribution in healthy human assessed as radioactive drug dose recovery in urine at 500 mg, po twice daily coadministered with ritonavir 200 mg, po twice daily for 21 days with additional single dose of 551 mg, po on day 7; format: ADME, organism-based; conditions: in vivo, 504 h
[20] = tested on: Plasma; test: Biodistribution in healthy human plasma assessed as Tipranavir glucuronidation conjugate H-3 level at 500 mg, po twice daily coadministered with ritonavir 200 mg, po twice daily for 21 days with additional single dose of 551 mg, po on day 7 measured 3 hrs postdose; format: ADME, organism-based; conditions: in vivo; how it was run: as §1
[21] = Biodistribution in healthy human urine assessed as Tipranavir hydroxyl metabolite H-1 level at 500 mg, po twice daily coadministered with ritonavir 200 mg, po twice daily for 21 days with additional single dose of 551 mg, po on day 7; format: ADME, organism-based; conditions: in vivo, 504 h; how it was run: as §1
[22] = tested on: Homo sapiens; test: Toxicity in healthy human at 500 mg, po twice daily coadministered with ritonavir 200 mg, po twice daily for 21 days with additional single dose of 551 mg, po on day 7; format: organism-based; conditions: in vivo, 504 h
[23] = Clearance life in healthy human at 500 mg, po twice daily coadministered with ritonavir 200 mg, po twice daily for 21 days with additional single dose of 551 mg, po on day 7; format: ADME, organism-based; conditions: in vivo; how it was run: as §1
[24] = Drug level in healthy human at 500 mg, po twice daily coadministered with ritonavir 200 mg, po twice daily for 21 days with additional single dose of 551 mg, po on day 7 measured 12 hrs postdose; format: ADME, organism-based; conditions: plasma; how it was run: as §1
[25] = AUC (0 to 12 hrs) in healthy human at 500 mg, po twice daily coadministered with ritonavir 200 mg, po twice daily for 21 days with additional single dose of 551 mg, po on day 7; format: ADME, organism-based; design: dose 500 mg, time < 12 hr, route oral; conditions: plasma; how it was run: as §1
[26] = tested on: Homo sapiens; test: Volume of distribution in healthy human at 500 mg, po twice daily coadministered with ritonavir 200 mg, po twice daily for 21 days with additional single dose of 551 mg, po on day 7; format: ADME, organism-based; conditions: in vivo, 504 h; how it was run: as §1
[27] = Tmax in healthy human at 500 mg, po twice daily coadministered with ritonavir 200 mg, po twice daily for 21 days with additional single dose of 551 mg, po on day 7; format: ADME, organism-based; conditions: in vivo; how it was run: as §1
[28] = Half life in healthy human at 500 mg, po twice daily coadministered with ritonavir 200 mg, po twice daily for 21 days with additional single dose of 551 mg, po on day 7; format: ADME, organism-based; conditions: in vivo; how it was run: as §1
[29] = Cmax in healthy human at 500 mg, po twice daily coadministered with ritonavir 200 mg, po twice daily for 21 days with additional single dose of 551 mg, po on day 7; format: ADME, organism-based; design: dose 500 mg, route oral; conditions: in vivo; how it was run: as §1

Drug uptake [1]: 3.2 %ID | Cmax [2]: 90.5 µM | Drug uptake [3]: 3.2 %ID | Tlast [4]: 64 h | Vd [5]: 32.47 L | Drug uptake [6]: 0.4 %ID | Drug uptake [7]: 70.4% | Vd [8]: 44.23 L | Vd [9]: 15.68 L | Drug uptake [10]: 53.5 %ID | Tlast [11]: 90.67 h | Drug uptake [12]: 0.5 %ID | Drug uptake [13]: 0.4 %ID | Vd [14]: 8.32 L | Drug uptake [15]: 75.3% | Drug uptake [16]: 0.1 µg/mL | Drug uptake [17]: < 0.1 %ID | Drug uptake [18]: 0.5 %ID | Drug uptake [19]: 4.59% | Drug uptake [20]: 0.05 µg/mL | Drug uptake [21]: < 0.1 %ID
SMILES: CCC[C@@]1(CCc2ccccc2)CC(O)=C([14C@H](CC)c2cccc(NS(=O)(=O)c3ccc(C(F)(F)F)cn3)c2)C(=O)O1

CL/F [23]: 24.5 mL/min | concentration at 12 h [24]: 25.9 µM | AUC(0-t) at 12 h [25]: 657 µM·h | Vd [26]: 9.6 L | Tmax [27]: 2.9 h | half-life [28]: 4.6 h | Cmax [29]: 99.4 µM
SMILES: CCC[C@@]1(CCc2ccccc2)CC(O)=C([C@H](CC)c2cccc(NS(=O)(=O)c3ccc(C(F)(F)F)cn3)c2)C(=O)O1 [TIPRANAVIR]
Activity [22]: Non-toxic
